Results published in ChEMBL document CHEMBL1932969, “Acyl derivatives of boswellic acids as inhibitors of NF-κB and STATs” (Bioorg Med Chem Lett, 2012).
Calls of active or inactive are those of the source. The rule behind the calls is not given here.

What was measured:
[1] = target: Transcription factor p65 (Homo sapiens) (UniProt Q04206); assay: Inhibition of NF-kappaB p65 subunit protein expression in p53-deficient human HL60 cells at 20 uM after 6 hrs by Western blot analysis; format: cell-based; conditions: HL-60
Transcription factor p65 (Homo sapiens), sequence (Q04206 whole entry): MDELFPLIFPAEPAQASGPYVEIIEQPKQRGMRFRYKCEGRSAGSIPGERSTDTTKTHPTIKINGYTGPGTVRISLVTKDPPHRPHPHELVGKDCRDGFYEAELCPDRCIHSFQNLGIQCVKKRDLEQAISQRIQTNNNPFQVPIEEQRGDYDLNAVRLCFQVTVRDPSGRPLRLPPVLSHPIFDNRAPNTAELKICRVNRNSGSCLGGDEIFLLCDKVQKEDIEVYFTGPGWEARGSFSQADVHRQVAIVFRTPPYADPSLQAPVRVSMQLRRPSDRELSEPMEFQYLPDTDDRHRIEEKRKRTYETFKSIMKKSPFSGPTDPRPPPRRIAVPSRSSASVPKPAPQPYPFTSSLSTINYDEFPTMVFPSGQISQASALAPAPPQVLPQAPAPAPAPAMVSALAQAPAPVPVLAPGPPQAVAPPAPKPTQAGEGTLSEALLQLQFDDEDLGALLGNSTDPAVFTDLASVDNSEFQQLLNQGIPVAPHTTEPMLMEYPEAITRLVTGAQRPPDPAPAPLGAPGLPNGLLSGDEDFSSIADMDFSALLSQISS
Method in brief: (§1)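 HL-60 cells treated with or without compound (20 and 50 µM) for 6 h. Total cell lysates (70 µg protein) are run on 10% SDS–PAGE and immunoblotted for NF-κB p50 and p65.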

[2] = test system: SW-620; assay: Anticancer activity against human SW620 cells assessed as growth inhibition at 50 uM after 48 hrs by SRB assay; format: functional; conditions: SW-620, 48 h, read-out: GI
Method in brief: (§2)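 Cells exposed to test compounds at 50 µM for 48 h. Read-out is percent growth inhibition, with SEM given. 5-Fluorouracil and adriamycin serve as reference agents.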

[3] = test system: HEp-2; assay: Anticancer activity against human Hep2 cells assessed as growth inhibition at 50 uM after 48 hrs by SRB assay; format: functional; conditions: HEp-2, 48 h, read-out: GI; method in brief: as §2
[4] = Cytotoxicity against human HGF cells after 48 hrs by MTT assay; format: cell-based
Method in brief: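 Cell proliferation measured by MTT. Cells are incubated with each analog for 48 h at the indicated concentrations, then MTT reduction is read as an index of viability. OD of the untreated control is taken as 100% viability, and IC50 is derived from this.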

[5] = test system: HL-60; assay: Induction of apoptosis in p53-deficient human HL60 cells assessed as post-apoptotic cells at 50 uM after 6 hrs by FITC-conjugated annexinV/PI-based flow cytometric analysis (reference value: 1 %); format: functional
Method in brief: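 HL-60 cells incubated with each analog at 50 µM for 6 h, stained with annexin V-FITC/propidium iodide and analysed by flow cytometry. Lower right quadrant is apoptotic, upper right post-apoptotic, upper left necrotic. Three experiments, with representative dot plots shown.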

[6] = target: T1, Signal transducer and activator of transcription 5A (Homo sapiens) (UniProt P42229); assay: Inhibition of STAT5 Tyr694/699 phosphorylation in p53-deficient human HL60 cells at 20 to 50 uM after 6 hrs by Western blot analysis; format: cell-based; conditions: HL-60
T1 sequence (whole entry): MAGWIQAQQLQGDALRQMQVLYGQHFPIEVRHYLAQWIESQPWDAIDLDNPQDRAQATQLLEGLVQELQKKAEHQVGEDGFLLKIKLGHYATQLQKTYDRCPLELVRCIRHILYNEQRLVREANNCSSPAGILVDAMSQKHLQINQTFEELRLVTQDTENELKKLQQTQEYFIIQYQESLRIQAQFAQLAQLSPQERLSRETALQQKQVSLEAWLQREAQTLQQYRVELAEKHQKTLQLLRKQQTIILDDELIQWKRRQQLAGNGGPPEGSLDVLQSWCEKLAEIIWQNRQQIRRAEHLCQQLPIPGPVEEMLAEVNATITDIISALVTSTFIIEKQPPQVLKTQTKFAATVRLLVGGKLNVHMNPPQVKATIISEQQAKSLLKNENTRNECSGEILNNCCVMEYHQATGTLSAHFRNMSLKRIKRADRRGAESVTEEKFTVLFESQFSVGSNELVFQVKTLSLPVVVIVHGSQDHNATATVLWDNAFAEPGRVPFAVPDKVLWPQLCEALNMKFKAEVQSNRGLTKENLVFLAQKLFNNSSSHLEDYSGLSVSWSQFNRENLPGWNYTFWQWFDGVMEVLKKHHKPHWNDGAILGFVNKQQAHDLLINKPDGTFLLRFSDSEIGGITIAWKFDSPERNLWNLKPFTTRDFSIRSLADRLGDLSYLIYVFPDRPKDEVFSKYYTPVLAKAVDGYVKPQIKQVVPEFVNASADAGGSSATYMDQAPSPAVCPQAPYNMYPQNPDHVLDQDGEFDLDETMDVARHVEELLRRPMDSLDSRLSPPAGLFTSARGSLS

[7] = target: Transcription factor p65 (Homo sapiens) (UniProt Q04206); assay: Inhibition of NF-kappaB p65 subunit protein expression in p53-deficient human HL60 cells at 50 uM after 6 hrs by Western blot analysis; format: cell-based; conditions: HL-60; method in brief: as §1
[8] = test system: HT-29; assay: Anticancer activity against human HT-29 cells assessed as growth inhibition at 50 uM after 48 hrs by SRB assay; format: functional; conditions: HT-29, 48 h, read-out: GI; method in brief: as §2
[9] = target: T1, Signal transducer and activator of transcription 5A (Homo sapiens); assay: Inhibition of STAT5 protein expression in p53-deficient human HL60 cells at 20 to 50 uM after 6 hrs by Western blot analysis; format: cell-based; conditions: HL-60
[10] = test system: HL-60; assay: Induction of autophagy in p53-deficient human HL60 cells at 50 uM after 6 hrs by acridine orange staining; format: functional, cell-based
Method in brief: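 Autophagy scored by flow cytometry of HL-60 cells stained with acridine orange after 6 h exposure.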

[11] = test system: HL-60; assay: Induction of apoptosis in p53-deficient human HL60 cells assessed as DNA fragmentation at 50 uM after 6 hrs by agarose gel electrophoresis; format: functional, cell-based
Method in brief: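 2 × 10⁶ HL-60 cells treated with derivatives at 50 µM for 6 h, then scored for an apoptotic DNA ladder of 180–200 bp fragments or multiples. The positive control is 4 µM camptothecin for 6 h.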

[12] = target: T2, Signal transducer and activator of transcription 6 (Homo sapiens) (UniProt P42226); assay: Inhibition of STAT6 Tyr641 phosphorylation in p53-deficient human HL60 cells at 20 to 50 uM after 6 hrs by Western blot analysis; format: cell-based; conditions: HL-60
T2 sequence (whole entry): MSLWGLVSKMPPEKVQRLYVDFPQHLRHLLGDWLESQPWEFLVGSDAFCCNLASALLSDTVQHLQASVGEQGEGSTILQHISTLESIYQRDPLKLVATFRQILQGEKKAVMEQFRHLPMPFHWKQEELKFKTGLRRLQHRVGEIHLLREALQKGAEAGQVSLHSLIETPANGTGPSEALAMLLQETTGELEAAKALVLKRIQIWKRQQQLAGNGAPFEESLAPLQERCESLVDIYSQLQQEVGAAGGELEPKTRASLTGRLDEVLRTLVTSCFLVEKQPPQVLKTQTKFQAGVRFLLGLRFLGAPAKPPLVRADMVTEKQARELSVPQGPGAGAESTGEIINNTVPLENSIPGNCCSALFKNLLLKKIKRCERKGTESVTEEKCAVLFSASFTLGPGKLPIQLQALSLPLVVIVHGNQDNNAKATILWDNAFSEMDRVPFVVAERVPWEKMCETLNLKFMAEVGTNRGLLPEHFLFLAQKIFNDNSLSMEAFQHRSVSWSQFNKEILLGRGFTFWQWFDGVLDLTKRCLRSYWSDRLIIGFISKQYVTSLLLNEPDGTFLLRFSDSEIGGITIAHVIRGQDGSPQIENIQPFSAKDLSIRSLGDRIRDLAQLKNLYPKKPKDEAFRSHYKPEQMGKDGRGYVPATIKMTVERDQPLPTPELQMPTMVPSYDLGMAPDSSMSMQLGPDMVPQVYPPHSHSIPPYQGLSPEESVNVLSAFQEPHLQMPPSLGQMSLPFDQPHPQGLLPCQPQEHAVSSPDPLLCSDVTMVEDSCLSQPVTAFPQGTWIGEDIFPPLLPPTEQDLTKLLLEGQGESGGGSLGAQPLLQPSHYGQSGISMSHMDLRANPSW

[13] = test system: COLO 205; assay: Anticancer activity against human COLO205 cells assessed as growth inhibition at 50 uM after 48 hrs by SRB assay; format: functional; conditions: COLO 205, 48 h, read-out: GI; method in brief: as §2

In the case of CCCC(=O)O[C@@H]1CC[C@@]2(C)[C@@H](CC[C@]3(C)[C@@H]2C(=O)C=C2[C@@H]4[C@@H](C)[C@H](C)CC[C@]4(C)CC[C@]23C)[C@@]1(C)C(=O)O, the inhibition [1] is reported as 90%, the inhibition of growth at 50 µM [2] is reported as 97% and the inhibition of growth at 50 µM [3] is reported as 98%. The IC50 [4] was 80 µM, the Activity [5] was 48% and the inhibition [6] was “Active”. The inhibition [7] was 90%, the inhibition of growth at 50 µM [8] was 96% and the inhibition [9] was “Active”. The Activity [10] was “inactive”, the Activity [11] was “Active” and the inhibition [12] was “Active”. The inhibition of growth at 50 µM [13] was 94%.
